Measured values taken from ChEMBL document CHEMBL1144505, “Synthesis, analytical behaviour and biological evaluation of new 4-substituted pyrrolo[1,2-a]quinoxalines as antileishmanial agents” (Bioorg Med Chem, 2007).

Assays:
Leishmania amazonensis = test: Antileishmanial activity against Leishmania amazonensis MHOM/BR/1987/BA promastigotes by MTT assay after 1 to 2 days; format: functional, organism-based
Summary of the method: (§1)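 Promastigotes harvested at stationary growth phase (10⁶/ml), washed and incubated with compounds in culture medium. Viability was read by MTT reduction to formazan, with detergent lysis and absorbance at 570 nm; in some experiments parasites were instead counted under microscope. […] Values are means of three independent experiments.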

Leishmania infantum = test: Antileishmanial activity against Leishmania infantum clone MCAN/GR/82/LEM497 promastigotes by MTT assay after 1 to 2 days; format: functional, organism-based; summary of the method: as §1
PBMC [1] = test: Cytotoxicity against human PBMC by MTT assay after 3 to 4 days; format: cell-based
Summary of the method: (§2)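 Freshly isolated PBMC from healthy volunteers were prepared on a Ficoll gradient and cultured in medium alone or stimulated with PHA (5 µg/ml). Compounds were added, and after 3–4 days cells were harvested, washed and counted by trypan blue exclusion; in some experiments MTT was used instead. IC50 was obtained by linear regression, and the maximum tolerated concentration was also assessed.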

PBMC [2] = test: Cytotoxicity against human phytohemagglutininin-activated-PBMC by MTT assay after 3 to 4 days; format: cell-based; summary of the method: as §2
[3] = Selectivity index, ratio of IC50 for phytohemagglutininin-activated-PBMC to IC50 for Leishmania amazonensis MHOM/BR/1987/BA promastigotes; format: functional
Summary of the method: (§3)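 Selectivity index is the IC50 on PHA-activated PBMC divided by the IC50 against the L. amazonensis or L. infantum promastigotes.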

[4] = Selectivity index, ratio of IC50 for phytohemagglutininin-activated-PBMC to IC50 for Leishmania infantum clone MCAN/GR/82/LEM497 promastigotes; format: functional; summary of the method: as §3
[5] = Partition coefficient, log D at pH 7.4; settings: octanol/water

Row | Compound | IC50 (Leishmania amazonensis) [µM] | IC50 (Leishmania infantum) [µM] | IC50 (PBMC [1]) [µM] | IC50 (PBMC [2]) [µM] | Ratio IC50 [3] | Ratio IC50 [4] | logD [5]
1 | CCCCC#Cc1nc2ccccc2n2cccc12 | 18 | 25 | 50 | 25 | 1.4 | 1 | 4.36
2 | CCCc1nc2cc(OC)ccc2n2cccc12 | > 50 | > 50 | > 100 | 90 | – | – | 3.4
3 | CCCCCc1nc2cc(OC)ccc2n2cccc12 | > 50 | > 50 | 66 | 45 | <1 | <1 | 4.38
4 | CCC/C=C/c1nc2ccccc2n2cccc12 | 5 | 7 | 70 | 52 | 10.4 | 7.4 | 4.44
5 | COc1ccc(CCc2nc3ccccc3n3cccc23)cc1OC | 30 | > 50 | > 100 | > 100 | >3.3 | – | 2.97
6 | COc1ccc2c(c1)nc(/C=C/c1ccccc1)c1cccn12 | 36 | 5 | > 100 | > 100 | – | – | –
7 | CCCc1nc2ccccc2n2cccc12 | > 50 | > 50 | > 100 | 100 | – | – | 3.35
8 | C1=C(c2nc3ccccc3n3cccc23)CCCC1 | > 50 | > 50 | > 100 | > 100 | – | – | 4.12
9 | C/C=C\c1nc2ccccc2n2cccc12 | 4 | 0.8 | 8 | 6 | 1.5 | 7.5 | 3.3
10 | C(=C\c1nc2ccccc2n2cccc12)/c1ccccc1 | 35 | > 50 | > 100 | > 100 | >2.9 | – | 4.84
11 | C/C=C/c1nc2cc(OC)ccc2n2cccc12 | 7 | 2 | 5 | 5 | 0.7 | 2.5 | 3.47
12 | C/C=C/c1nc2ccc(OC)cc2n2cccc12 | 1 | 0.5 | 7 | 5 | 5 | 10 | 3.48
13 | CCCCCc1nc2ccccc2n2cccc12 | > 50 | > 50 | > 100 | 30 | <1 | <1 | 4.04
14 | CCC/C=C/c1nc2cc(OC)ccc2n2cccc12 | 6 | 1 | 60 | 40 | 6.7 | 40 | 4.52
15 | C=Cc1nc2ccccc2n2cccc12 | 3 | 0.5 | 3 | 1 | 0.3 | 2 | 3.08
16 | C/C=C/c1nc2ccccc2n2cccc12 | 0.5 | 0.7 | 6 | 5 | 10 | 7.1 | 3.44
17 | c1ccc(-c2nc3ccccc3n3cccc23)cc1 | > 50 | > 50 | > 100 | > 100 | – | – | 3.6
18 | c1ccc2c(c1)nc(CCc1ccc3c(c1)OCO3)c1cccn12 | 7 | > 50 | > 100 | 65 | 9.3 | – | 3.84
19 | CCCCC#Cc1nc2cc(OC)ccc2n2cccc12 | 3 | 7 | 6 | 5 | 1.7 | 0.7 | 4.35
20 | CCC/C=C/c1nc2ccc(OC)cc2n2cccc12 | 4 | 2.5 | 55 | 30 | 7.5 | 12 | 4.3
21 | C[C@H]1O[C@H]1c1nc2ccccc2n2cccc12 (relative stereo) | > 50 | > 50 | > 100 | > 100 | – | – | 2.55
22 | C[C@@H]1O[C@H]1c1nc2ccccc2n2cccc12 (relative stereo) | > 50 | > 50 | > 100 | > 100 | – | – | 2.61
23 | C[C@@H]1[C@H](O)[C@@H](C)/C=C/C=C/C=C/C=C/C=C/C=C/C=C/[C@H](O[C@@H]2O[C@H](C)[C@@H](O)[C@H](N)[C@@H]2O)C[C@@H]2O[C@](O)(C[C@@H](O)C[C@@H](O)[C@H](O)CC[C@@H](O)C[C@@H](O)CC(=O)O[C@H]1C)C[C@H](O)[C@H]2C(=O)O [AMPHOTERICIN B] | 1 | 0.9 | > 100 | 96 | 96 | 106.6 | –
24 | C/C=C/c1ccc2ccccc2n1 [CHIMANINE B] | 5 | 7 | 43 | 42 | 8.4 | 6 | 2.23
